Assay results as given in ChEMBL document CHEMBL3244150, “Semisynthetic cephalosporins. Synthesis and structure-activity relationships of analogues with 7-acyl groups derived from 2-(cyanomethylthio)acetic acid or 2-[(2,2,2-trifluoroethyl)thio]acetic acid and their sulfoxides and sulfones” (1977).
In brackets after ≈: the same amount, converted by molar mass. Activity calls are given as the source filed them. The calls are words filed in the database; no cut-off is given here.

What was measured:
[1] = test system: Enterococcus faecalis; assay: Antibacterial activity against Streptococcus faecalis after overnight incubation by twofold agar dilution method; format: functional
In short: (§1)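 Twofold agar dilution on Trypticase soy agar buffered to pH 6.0. MIC recorded in ug/ml.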

[2] = test system: Escherichia coli; assay: Antibacterial activity against Escherichia coli 12140 infected in sc dosed mouse assessed as mouse survival after 3 days; format: functional; details: Escherichia coli, 12140, sc, 72 h; read-out: PD50
In short: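 Mice infected ip with approximately 2 X 10 organisms per mouse of E. coli 12140 culture diluted in 5% hog gastric mucin (uniformly lethal). Fourfold dilutions dosed sc in equally divided portions at 1 and 5 h postinfection; five groups of ten mice each. Survivors observed for 3 days. PD50 = total dose (mg/kg) protecting 50% of mice, calculated by Litchfield and Wilcoxon method.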

[3] = test system: Klebsiella aerogenes; assay: Antibacterial activity against Enterobacter aerogenes ATCC 13048 after overnight incubation by twofold agar dilution method; format: functional; in short: as §1
[4] = test system: Escherichia coli; assay: Antibacterial activity against Escherichia coli 12140 after overnight incubation by twofold agar dilution method; format: functional; in short: as §1
[5] = test system: Salmonella paratyphi; assay: Antibacterial activity against Salmonella paratyphi ATCC 12176 after overnight incubation by twofold agar dilution method; format: functional, Salmonella enterica subsp. enterica serovar Paratyphi A; details: Salmonella enterica
In short: (§2)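 MIC (ug/ml) determined by twofold agar dilution on Trypticase soy agar buffered to pH 6.0.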

[6] = test system: Klebsiella pneumoniae; assay: Antibacterial activity against Klebsiella pneumoniae 4200 after overnight incubation by twofold agar dilution method; format: functional; in short: as §1
[7] = test system: Shigella flexneri; assay: Antibacterial activity against Shigella paradysenteriae HH 117 after overnight incubation by twofold agar dilution method; format: functional; in short: as §2
[8] = test system: Staphylococcus aureus; assay: Antibacterial activity against penicillin G-resistant Staphylococcus aureus HH 127 after overnight incubation by twofold agar dilution method; format: functional; in short: as §2
[9] = test system: Pseudomonas aeruginosa; assay: Antibacterial activity against Pseudomonas aeruginosa after overnight incubation by twofold agar dilution method; format: functional, organism-based; in short: as §1

Row | SMILES | MIC [1] | ED50 [2] | MIC [3] | MIC [4] | MIC [5] | MIC [6] | MIC [7] | MIC [8] | Activity [9]
1 | CC(=O)OCC1=C(C(=O)[O-])N2C(=O)[C@@H](NC(=O)C[S+]([O-])CC(F)(F)F)[C@H]2SC1.[Na+] (stereo not given in full) | > 13 µg/mL | 25 mg/kg | 6.3 µg/mL | 6.3 µg/mL | 1.6 µg/mL | 3.1 µg/mL | 3.1 µg/mL | 0.8 µg/mL | inactive
2 | Cc1nnc(SCC2=C(C(=O)[O-])N3C(=O)[C@@H](NC(=O)CS(=O)(=O)CC(F)(F)F)[C@H]3SC2)s1.[Na+] | > 13 µg/mL | 35 mg/kg | 12.5 µg/mL | 6.3 µg/mL | 6.3 µg/mL | 6.3 µg/mL | 6.3 µg/mL | 1.6 µg/mL | inactive
3 | Cc1nnc(SCC2=C(C(=O)[O-])N3C(=O)[C@@H](NC(=O)C[S+]([O-])CC#N)[C@H]3SC2)s1.[Na+] (stereo not given in full) | > 13 µg/mL | 22 mg/kg | 6.3 µg/mL | 3.1 µg/mL | 0.8 µg/mL | 1.6 µg/mL | 0.8 µg/mL | 0.8 µg/mL | inactive
4 | CC(=O)OCC1=C(C(=O)[O-])N2C(=O)[C@@H](NC(=O)CSCC#N)[C@H]2SC1.[Na+] | > 13 µg/mL | > 200 mg/kg | > 200 µg/mL | 6.3 µg/mL | 1.6 µg/mL | 1.6 µg/mL | 6.3 µg/mL | 0.2 µg/mL | inactive
5 | Cn1nnnc1SCC1=C(C(=O)[O-])N2C(=O)[C@@H](NC(=O)C[S+]([O-])CC#N)[C@H]2SC1.[Na+] (stereo not given in full) | > 13 µg/mL | 10 mg/kg | 12.5 µg/mL | 1.6 µg/mL | 0.8 µg/mL | 1.6 µg/mL | 1.6 µg/mL | 1.6 µg/mL | inactive
6 | Cc1nnc(SCC2=C(C(=O)[O-])N3C(=O)[C@@H](NC(=O)CSCC(F)(F)F)[C@H]3SC2)s1.[Na+] | > 13 µg/mL | 33 mg/kg | 25 µg/mL | 6.3 µg/mL | 6.3 µg/mL | 6.3 µg/mL | 1.6 µg/mL | 0.2 µg/mL | inactive
7 | CC(=O)OCC1=C(C(=O)[O-])N2C(=O)[C@@H](NC(=O)C[S+]([O-])CC#N)[C@H]2SC1.[Na+] (stereo not given in full) | > 13 µg/mL | 21 mg/kg | 25 µg/mL | 12.5 µg/mL | 3.1 µg/mL | 6.3 µg/mL | 6.3 µg/mL | 1.6 µg/mL | inactive
8 | CC(=O)OCC1=C(C(=O)O)N2C(=O)[C@@H](NC(=O)CC#N)[C@H]2SC1 [CEPHACETRILE] | > 13 µg/mL | 25 mg/kg | 6.3 µg/mL (≈ 18.6 µM) | 6.3 µg/mL (≈ 18.6 µM) | 3.1 µg/mL (≈ 9.14 µM) | 3.1 µg/mL (≈ 9.14 µM) | 3.1 µg/mL (≈ 9.14 µM) | 0.4 µg/mL (≈ 1.18 µM) | inactive
9 | Cn1nnnc1SCC1=C(C(=O)[O-])N2C(=O)[C@@H](NC(=O)CSCC#N)[C@H]2SC1.[Na+] | > 13 µg/mL | 11 mg/kg | 12.5 µg/mL | 0.8 µg/mL | 0.4 µg/mL | 1.6 µg/mL | 0.8 µg/mL | 0.4 µg/mL | inactive
10 | Cn1nnnc1SCC1=C(C(=O)[O-])N2C(=O)[C@@H](NC(=O)CSCC(F)(F)F)[C@H]2SC1.[Na+] | > 13 µg/mL | 11 mg/kg | 6.3 µg/mL | 1.6 µg/mL | 0.8 µg/mL | 3.1 µg/mL | 0.4 µg/mL | 0.2 µg/mL | inactive
11 | CC(=O)OCC1=C(C(=O)O)N2C(=O)[C@@H](NC(=O)CS(=O)(=O)CC#N)[C@H]2SC1 | > 13 µg/mL | 35 mg/kg | 50 µg/mL (≈ 120 µM) | 6.3 µg/mL (≈ 15.1 µM) | 3.1 µg/mL (≈ 7.43 µM) | 25 µg/mL (≈ 59.9 µM) | 6.3 µg/mL (≈ 15.1 µM) | 1.6 µg/mL (≈ 3.83 µM) | inactive
12 | Cn1nnnc1SCC1=C(C(=O)[O-])N2C(=O)[C@@H](NC(=O)C[S+]([O-])CC(F)(F)F)[C@H]2SC1.[Na+] (stereo not given in full) | > 13 µg/mL | 1.5 mg/kg | 6.3 µg/mL | 0.8 µg/mL | 1.6 µg/mL | 0.4 µg/mL | 0.4 µg/mL | 1.6 µg/mL | inactive
13 | CC(=O)OCC1=C(C(=O)O)N2C(=O)[C@@H](NC(=O)Cc3cccs3)[C@H]2SC1 [CEPHALOTHIN] | > 13 µg/mL | 50 mg/kg | 50 µg/mL (≈ 126 µM) | 3.1 µg/mL (≈ 7.82 µM) | 1.6 µg/mL (≈ 4.04 µM) | 3.1 µg/mL (≈ 7.82 µM) | 6.3 µg/mL (≈ 15.9 µM) | 0.2 µg/mL (≈ 0.504 µM) | inactive
14 | CC(=O)OCC1=C(C(=O)[O-])N2C(=O)[C@@H](NC(=O)CS(=O)(=O)CC(F)(F)F)[C@H]2SC1.[Na+] | > 13 µg/mL | 100 mg/kg | 50 µg/mL | 25 µg/mL | 3.1 µg/mL | 6.3 µg/mL | 12.5 µg/mL | 3.1 µg/mL | inactive
15 | CC(=O)OCC1=C(C(=O)[O-])N2C(=O)[C@@H](NC(=O)CSCC(F)(F)F)[C@H]2SC1.[Na+] | > 13 µg/mL | 184 mg/kg | 50 µg/mL | 6.3 µg/mL | 6.3 µg/mL | 3.1 µg/mL | 6.3 µg/mL | 0.4 µg/mL | inactive
16 | Cn1nnnc1SCC1=C(C(=O)O)N2C(=O)[C@@H](NC(=O)CSC(F)(F)F)[C@H]2SC1 [CEFAZAFLUR] | > 13 µg/mL | 2 mg/kg | 1.6 µg/mL (≈ 3.4 µM) | 0.4 µg/mL (≈ 0.85 µM) | 0.4 µg/mL (≈ 0.85 µM) | 0.8 µg/mL (≈ 1.7 µM) | 0.2 µg/mL (≈ 0.425 µM) | 0.4 µg/mL (≈ 0.85 µM) | inactive
17 | Cc1nnc(SCC2=C(C(=O)O)N3C(=O)[C@@H](NC(=O)CS(=O)(=O)CC#N)[C@H]3SC2)s1 | > 13 µg/mL | 15 mg/kg | 12.5 µg/mL (≈ 25.5 µM) | 6.3 µg/mL (≈ 12.9 µM) | 6.3 µg/mL (≈ 12.9 µM) | 6.3 µg/mL (≈ 12.9 µM) | 3.1 µg/mL (≈ 6.33 µM) | 1.6 µg/mL (≈ 3.27 µM) | inactive
18 | Cc1nnc(SCC2=C(C(=O)[O-])N3C(=O)[C@@H](NC(=O)CSCC#N)[C@H]3SC2)s1.[Na+] | > 13 µg/mL | 14 mg/kg | > 200 µg/mL | 1.6 µg/mL | 1.6 µg/mL | 1.6 µg/mL | 1.6 µg/mL | 0.2 µg/mL | inactive
19 | Cc1nnc(SCC2=C(C(=O)[O-])N3C(=O)[C@@H](NC(=O)C[S+]([O-])CC(F)(F)F)[C@H]3SC2)s1.[Na+] (stereo not given in full) | > 13 µg/mL | 6 mg/kg | 6.3 µg/mL | 3.1 µg/mL | 1.6 µg/mL | 3.1 µg/mL | 0.8 µg/mL | 0.8 µg/mL | inactive
20 | Cc1nnc(SCC2=C(C(=O)O)N3C(=O)[C@@H](NC(=O)Cn4cnnn4)[C@H]3SC2)s1 [CEFAZOLIN] | > 13 µg/mL | 6 mg/kg | 1.6 µg/mL (≈ 3.52 µM) | 0.8 µg/mL (≈ 1.76 µM) | 0.8 µg/mL (≈ 1.76 µM) | 0.8 µg/mL (≈ 1.76 µM) | 0.4 µg/mL (≈ 0.88 µM) | 0.4 µg/mL (≈ 0.88 µM) | inactive
